Results on 32 compounds are retold here after ChEMBL document CHEMBL3994636, “New tools in nucleoside toolbox of tick-borne encephalitis virus reproduction inhibitors” (Bioorg Med Chem Lett, 2017).

Broadly, the inhibition is the percentage by which the read-out fell short of the control. For orientation: pEC50 means −log10 of the EC50, conventionally taken in molar units. As usually defined, the CC50 is the concentration at which the toxic effect on the cells reaches its halfway point. A low value points to harm at low concentration.

Data set [1] deals with Tick-borne encephalitis virus. The data set is described as follows: Antiviral activity against […] Absettarov infected in PEK cells assessed as inhibition of viral reproduction at 50 uM preincubated with virus for 1 hr followed by addition to PEK cells measured after 1 hr by gentian violet staining based plaque reduction assay relative to control. The class given is functional. For orientation: Plaques are areas of infected cells; plaque reduction assays count them against a control.

Data set [2] deals with Tick-borne encephalitis virus. The data set is described as follows: Antiviral activity against […] Absettarov infected in PEK cells assessed as inhibition of viral reproduction preincubated with virus for 1 hr followed by addition to PEK cells measured after 1 hr by gentian violet staining based plaque reduction assay. The class given is functional, cell-based.
Data set [3] is described as follows: Cytotoxicity against PEK cells after 24 hrs. It counts as cell-based, Sus scrofa. As to conditions: pig. An outline of the steps:
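PEK (porcine embryo kidney) cells were exposed to compound at 50 μM for 24 h and examined for cytotoxicity.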

Data set [4] in a line: Cytotoxicity against PEK cells after 7 days. To be noted: pig. The class given is cell-based, Sus scrofa.

pEC50: −log10 of the molar value. Activity calls are given as the source filed them. The rule behind the calls is not given here.

For `C[C@@]1(O)[C@@H](CO)O[C@@H](n2ccc(N)nc2=O)[C@@H]1O`, the inhibition result in data set [1] was “inactive”. In data set [2], the negative-log EC50 (pEC50) was less than 4.30.

As for `CNc1ncnc2c1ncn2[C@@H]1O[C@H](CO)[C@@H](O)[C@H]1O`, the inhibition result in data set [1] is “inactive”. For the same compound, the negative-log EC50 (pEC50) in data set [2] is less than 4.30.

Take `OC[C@H]1O[C@@H](n2cnc3c(NCc4ccco4)ncnc32)[C@H](O)[C@@H]1O` [KINETIN RIBOSIDE]: the inhibition result in data set [1] was “inactive”. Further, the pEC50 in data set [2] was less than 4.30.

Turning to `OC[C@H]1O[C@@H](n2cnc3c(NC4CCCCC4)ncnc32)[C@H](O)[C@@H]1O`, in data set [1], the inhibition result is “inactive”. Moreover, in data set [2], the pEC50 was less than 4.30.

With `CC(C)(C)[Si](C)(C)OC[C@H]1O[C@@H](n2cnc3c(NCc4ccccc4)ncnc32)[C@H](O)[C@@H]1O`, in data set [1], the inhibition at 50 µM is 50%. Besides, the negative-log EC50 (pEC50) in data set [2] was 4.70. The compound also had a 50% cytotoxic concentration (CC50) at 24 h in data set [3] of more than 50 µM. In data set [4], this compound displayed a CC50 at 168 h of more than 50 µM.

Take `CC(C)C(=O)Nc1nc2c(ncn2[C@@H]2O[C@H](CO)[C@@H](O)[C@H]2O)c(=O)[nH]1`: the inhibition entry in data set [1] is “inactive”. Moreover, the pEC50 in data set [2] was less than 4.30.

In the case of `OC[C@H]1O[C@@H](n2cnc3c(NCc4ccc5ccc6cccc7ccc4c5c67)ncnc32)[C@H](O)[C@@H]1O`, the inhibition at 50 µM in data set [1] stood at 50%. Moreover, in data set [2], the negative-log EC50 (pEC50) is 5.22. Also, in data set [3], the half-maximal cytotoxic concentration (CC50) at 24 h is more than 50 µM. This compound returned a half-maximal cytotoxic concentration (CC50) at 168 h in data set [4] of 9 µM.

`CC1(C)[C@H]2CC=C(CNc3ncnc4c3ncn4[C@@H]3O[C@H](CO)[C@@H](O)[C@H]3O)[C@@H]1C2`: the inhibition entry in data set [1] was “inactive”. Further, in data set [2], the pEC50 was less than 4.30.

In the case of `C[C@@]1(O)[C@@H](CO)O[C@@H](n2cnc3c(=O)[nH]c(N)nc32)[C@@H]1O`, the inhibition entry in data set [1] was “inactive”. Further, the pEC50 in data set [2] was less than 4.30.

Take `OC[C@H]1O[C@@H](n2cnc3c(NCc4c5ccccc5cc5ccccc45)ncnc32)[C@H](O)[C@@H]1O`: the inhibition at 50 µM in data set [1] was found to be 50%. In addition, the negative logarithm of the EC50 (pEC50) in data set [2] is 4.82. The half-maximal cytotoxic concentration (CC50) at 24 h in data set [3] is more than 50 µM. In data set [4], this compound displayed a CC50 at 168 h of more than 50 µM.

In the case of `CC(C)=CCNc1ncnc2c1ncn2[C@@H]1O[C@H](CO)[C@@H](O)[C@H]1O` [RIBOPRINE], the inhibition result in data set [1] was “inactive”. Also, the negative-log EC50 (pEC50) in data set [2] was less than 4.30.

As for `Cc1cn([C@@H]2O[C@H](CO)[C@@](C)(O)[C@H]2O)c(=O)[nH]c1=O`, the inhibition entry in data set [1] was “inactive”. For the same compound, the pEC50 in data set [2] is less than 4.30.

For the compound `OC/C=C\CNc1ncnc2c1ncn2[C@@H]1O[C@H](CO)[C@@H](O)[C@H]1O`, in data set [1], the inhibition entry was “inactive”. Moreover, the pEC50 in data set [2] was less than 4.30.

With `OC[C@H]1O[C@@H](n2cnc3c(NCc4ccccc4)ncnc32)[C@H](O)[C@@H]1O` [N6-BENZYLADENOSINE], the inhibition result in data set [1] was “inactive”. Besides, the pEC50 in data set [2] is less than 4.30. Moreover, the CC50 at 24 h in data set [3] was more than 50 µM. The same compound gave a CC50 at 168 h in data set [4] of more than 50 µM.

In data set [3], `c1ccc(CNc2ncnc3nc[nH]c23)cc1` [6-BENZYLAMINOPURINE] returned a CC50 at 24 h of more than 50 µM. In data set [4], the half-maximal cytotoxic concentration (CC50) at 168 h is more than 50 µM.

Take `C#CCNc1ncnc2c1ncn2[C@@H]1O[C@H](CO)[C@@H](O)[C@H]1O`: in data set [1], the inhibition result is “inactive”. For the same compound, in data set [2], the negative logarithm of the EC50 (pEC50) was less than 4.30.

On to `O=C(Nc1nc2c(ncn2[C@@H]2O[C@H](CO)[C@@H](O)[C@H]2O)c(=O)[nH]1)c1ccccc1`, for which the inhibition result in data set [1] is “inactive”. The pEC50 in data set [2] is less than 4.30.

In the case of `Cn1cnc2c(ncn2[C@@H]2O[C@H](CO)[C@@H](O)[C@H]2O)c1=N`, in data set [1], the inhibition entry is “inactive”. The negative-log EC50 (pEC50) in data set [2] was less than 4.30.

For `O[C@@H]1[C@H](O)[C@@H](COC(c2ccccc2)(c2ccccc2)c2ccccc2)O[C@H]1n1cnc2c(NCc3ccccc3)ncnc21`, the inhibition at 50 µM in data set [1] came out at 50%. In addition, the negative-log EC50 (pEC50) in data set [2] was 5.70. The CC50 at 24 h in data set [3] is more than 50 µM. For the same compound, it took 9 µM to reach half-maximal cytotoxicity in data set [4] (CC50 at 168 h).

Turning to `OC[C@H]1O[C@@H](n2cnc3c(NCC#Cc4ccccc4)ncnc32)[C@H](O)[C@@H]1O`, the inhibition result in data set [1] is “inactive”. In addition, the negative-log EC50 (pEC50) in data set [2] is less than 4.32.

With `C[C@@]1(O)[C@@H](CO)O[C@@H](n2ccc(=O)[nH]c2=O)[C@@H]1O`, in data set [1], the inhibition entry was “inactive”. Also, in data set [2], the pEC50 was less than 4.30.

Turning to `CC(C)[Si](OC[C@H]1O[C@@H](n2cnc3c(NCc4ccccc4)ncnc32)[C@H](O)[C@@H]1O)(C(C)C)C(C)C`, in data set [1], the inhibition at 50 µM amounted to 50%. Also, the pEC50 in data set [2] is 5.30. Moreover, the half-maximal cytotoxic concentration (CC50) at 24 h in data set [3] is more than 50 µM. In data set [4], this compound yielded a cytotoxic concentration (CC50) at 168 h of more than 50 µM.

On to `OC[C@H]1O[C@@H](n2cnc3c(NC/C=C/c4ccccc4)ncnc32)[C@H](O)[C@@H]1O`, for which the inhibition entry in data set [1] is “inactive”. Besides, the pEC50 in data set [2] was less than 4.30.

Consider `CC(C)=CCC/C(C)=C\CNc1ncnc2c1ncn2[C@@H]1O[C@H](CO)[C@@H](O)[C@H]1O`, for which the inhibition result in data set [1] is “inactive”. The pEC50 in data set [2] was less than 4.30.

In the case of `C[n+]1cn([C@@H]2O[C@H](CO)[C@@H](O)[C@H]2O)c2nc(N)nc([O-])c21`, the inhibition entry in data set [1] was “inactive”. In addition, in data set [2], the pEC50 was less than 4.30.

Turning to `C=C(C)[C@@H]1CC=C(CNc2ncnc3c2ncn3[C@@H]2O[C@H](CO)[C@@H](O)[C@H]2O)CC1`, the inhibition result in data set [1] was “inactive”. For the same compound, the pEC50 in data set [2] was less than 4.30.

As for `O=C(Nc1ccn(C2O[C@H](CO)[C@@H](O)[C@H]2O)c(=O)n1)c1ccccc1` (stereo partly specified), the inhibition result in data set [1] is “inactive”. Further, the pEC50 in data set [2] is less than 4.30.

On to `c1ccc(CNc2ncnc3[nH]cnc23)cc1` [6-BENZYLAMINOPURINE], for which, in data set [1], the inhibition entry is “inactive”. In addition, in data set [2], the pEC50 is less than 4.30.

As to `CC(C)=CCC/C(C)=C/CNc1ncnc2c1ncn2[C@@H]1O[C@H](CO)[C@@H](O)[C@H]1O`, the inhibition result in data set [1] is “inactive”. For the same compound, in data set [2], the negative-log EC50 (pEC50) was less than 4.30.

With `OC[C@H]1O[C@@H](n2cnc3c(NCc4ccc5ccccc5c4)ncnc32)[C@H](O)[C@@H]1O`, in data set [1], the inhibition result was “inactive”. Moreover, the pEC50 in data set [2] was less than 4.30.

On to `OC[C@H]1O[C@@H](n2cnc3c(NC(c4ccccc4)(c4ccccc4)c4ccccc4)ncnc32)[C@H](O)[C@@H]1O`, for which, in data set [1], the inhibition entry was “inactive”. For the same compound, the pEC50 in data set [2] was less than 4.30.

Regarding `C=CCC#CCNc1ncnc2c1ncn2[C@@H]1O[C@H](CO)[C@@H](O)[C@H]1O`, the inhibition entry in data set [1] is “inactive”. Moreover, the pEC50 in data set [2] is less than 4.30.
